From ChEMBL document CHEMBL3046583, “Design, synthesis, and insecticidal activity of novel pyrazole derivatives containing α-hydroxymethyl-N-benzyl carboxamide, α-chloromethyl-N-benzyl carboxamide, and 4,5-dihydrooxazole moieties” (2012)
The source made the active and inactive calls. The rule behind the calls is not given here.

Legend:
[1] = test system: Tetranychus cinnabarinus; assay: Acaricidal activity against Tetranychus cinnabarinus (carmine spider mite) eggs at 600 mg/kg by leaf dip method; assay type: functional, Egg
[2] = test system: Culex pipiens pallens; assay: Larvicidal activity against Culex pipiens pallens (mosquito) at 1 mg/kg; assay type: functional
[3] = test system: Helicoverpa armigera; assay: Stomach toxicity against third-instars Helicoverpa armigera assessed as larvicidal activity at 22 mg/kg at 25 +/- 1 degC after 3 days; assay type: functional
Summary of the method: (§1)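 Diet-incorporation assay on third-instar larvae. Samples dissolved in acetone to the desired final concentrations; 3 mL of test solution mixed evenly into about 27 g of prepared feed, then dispensed into 24-well plates. Run in triplicate at 25 ± 1 °C. Dead/alive scoring 3 days after treatment; mortality corrected by Abbott's formula on a 0–100 scale.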

[4] = test system: Culex pipiens pallens; assay: Larvicidal activity against Culex pipiens pallens (mosquito) at 2 mg/kg; assay type: functional
[5] = test system: Plutella xylostella; assay: Stomach toxicity against Plutella xylostella (diamondback moth) assessed as larvicidal activity at 200 mg/kg by leaf dip method; assay type: functional
[6] = test system: Aphis craccivora; assay: Larvicidal activity against Aphis craccivora (cowpea aphid) at 200 mg/kg by leaf dip method; assay type: functional
[7] = test system: Aphis craccivora; assay: Larvicidal activity against Aphis craccivora (cowpea aphid) at 600 mg/kg by leaf dip method; assay type: functional
[8] = test system: Culex pipiens pallens; assay: Larvicidal activity against Culex pipiens pallens (mosquito) at 5 mg/kg; assay type: functional
[9] = test system: Helicoverpa armigera; assay: Stomach toxicity against third-instars Helicoverpa armigera assessed as larvicidal activity at 5.5 mg/kg at 25 +/- 1 degC after 3 days; assay type: functional; summary of the method: as §1
[10] = test system: Helicoverpa armigera; assay: Stomach toxicity against third-instars Helicoverpa armigera assessed as larvicidal activity at 110 mg/kg at 25 +/- 1 degC after 3 days; assay type: functional; summary of the method: as §1
[11] = test system: Plutella xylostella; assay: Stomach toxicity against Plutella xylostella (diamondback moth) assessed as larvicidal activity at 600 mg/kg by leaf dip method; assay type: functional
[12] = test system: Helicoverpa armigera; assay: Stomach toxicity against third-instars Helicoverpa armigera assessed as larvicidal activity at 11 mg/kg at 25 +/- 1 degC after 3 days; assay type: functional; summary of the method: as §1
[13] = test system: Culex pipiens pallens; assay: Larvicidal activity against Culex pipiens pallens (mosquito) at 0.5 mg/kg; assay type: functional
[14] = test system: Tetranychus cinnabarinus; assay: Acaricidal activity against Tetranychus cinnabarinus (carmine spider mite) eggs at 200 mg/kg by leaf dip method; assay type: functional, Egg
[15] = test system: Tetranychus cinnabarinus; assay: Acaricidal activity against Tetranychus cinnabarinus (carmine spider mite) adults at 600 mg/kg by leaf dip method; assay type: functional
[16] = test system: Helicoverpa armigera; assay: Stomach toxicity against third-instars Helicoverpa armigera assessed as larvicidal activity at 55 mg/kg at 25 +/- 1 degC after 3 days; assay type: functional; summary of the method: as §1
[17] = test system: Tetranychus cinnabarinus; assay: Acaricidal activity against Tetranychus cinnabarinus (carmine spider mite) larvae at 600 mg/kg by leaf dip method; assay type: functional
[18] = test system: Tetranychus cinnabarinus; assay: Acaricidal activity against Tetranychus cinnabarinus (carmine spider mite) larvae at 200 mg/kg by leaf dip method; assay type: functional
[19] = test system: Helicoverpa armigera; assay: Stomach toxicity against third-instars Helicoverpa armigera assessed as larvicidal activity at 25 +/- 1 degC after 3 days; assay type: functional; summary of the method: as §1
[20] = test system: Plutella xylostella; assay: Antifeedant activity against Plutella xylostella (diamondback moth) at 200 to 600 mg/kg by leaf dip method; assay type: functional, organism-based
[21] = test system: Tetranychus cinnabarinus; assay: Acaricidal activity against Tetranychus cinnabarinus (carmine spider mite) adults at 200 mg/kg by leaf dip method; assay type: functional

Structure (SMILES) | Activity [1] [%] | Activity [2] [%] | Activity [3] [%] | Activity [4] [%] | Activity [5] [%] | Activity [6] [%] | Activity [7] [%] | Activity [8] [%] | Activity [9] [%] | Activity [10] [%] | Activity [11] [%] | Activity [12] [%] | Activity [13] [%] | Activity [14] [%] | Activity [15] [%] | Activity [16] [%] | Activity [17] [%] | Activity [18] [%] | Activity [21] [%] | further results
CCc1nn(C)c(C(=O)NC(CO)c2ccc(Oc3ccccc3)cc2)c1Cl (centres undefined) | 15 | 40 | 70 | 100 | 20 | 50 | 100 | 100 | 0 | 100 | 60 | 40 | 0 | 0 | 0 | 100 | 30 | 0 | – | –
CCc1nn(C)c(C(=O)NCc2ccc(Oc3ccc(C)cc3)cc2)c1Cl [TOLFENPYRAD] | – | – | 100 | – | 100 | – | – | – | 70 | 100 | 100 | 100 | – | – | – | 100 | – | – | – | LC50 [19]: 2.47 mg/kg
CCc1nn(C)c(C(=O)NC(CCl)c2ccc(Cl)cc2)c1Cl (centres undefined) | 10 | 50 | 100 | 100 | 60 | 50 | 80 | 100 | 40 | 100 | 70 | 70 | 0 | 0 | 0 | 100 | 0 | – | – | Activity [20]: Active
CCCCCOc1ccc(C(CCl)NC(=O)c2cc(CC)nn2C)cc1 (centres undefined) | 70 | 0 | 40 | 60 | 0 | 80 | 100 | 100 | – | 100 | 15 | 0 | – | 50 | 0 | 100 | 70 | 40 | – | –
CCc1nn(C)c(C(=O)NC(CCl)c2ccc(Oc3ccccc3)cc2)c1Cl (centres undefined) | 20 | 60 | 100 | 100 | 60 | 80 | 100 | 100 | 40 | 100 | 90 | 80 | 0 | 0 | 0 | 100 | 30 | 20 | – | Activity [20]: Active
CCc1nn(C)c(C(=O)NC(CCl)c2ccc(C(C)(C)C)cc2)c1Cl (centres undefined) | 34 | 40 | 100 | 100 | 30 | 100 | 100 | 100 | 0 | 100 | 90 | 20 | 0 | 30 | 0 | 100 | 30 | 0 | – | –
CCCCCOc1ccc(C(CO)NC(=O)c2cc(CC)nn2C)cc1 (centres undefined) | 20 | – | 60 | 0 | 30 | 85 | 100 | 20 | 0 | 100 | 45 | 20 | – | 0 | 45 | 100 | 20 | 0 | 0 | –
CCCCCOc1ccc(C2COC(c3c(Cl)c(CC)nn3C)=N2)cc1 (centres undefined) | 40 | 0 | 100 | 50 | 30 | 90 | 100 | 100 | 30 | 100 | 70 | 80 | – | 20 | 20 | 100 | 15 | 0 | 15 | Activity [20]: Active
CCc1cc(C2=NC(c3ccc(Cl)cc3)CO2)n(C)n1 (centres undefined) | 100 | – | 70 | 0 | 15 | 90 | 100 | 10 | 0 | 100 | 60 | 40 | – | 80 | 20 | 100 | 40 | 20 | 0 | –
CCc1nn(C)c(C2=NC(c3ccc(C(C)(C)C)cc3)CO2)c1Cl (centres undefined) | 20 | 50 | 100 | 100 | 30 | 50 | 90 | 100 | 40 | 100 | 50 | 70 | 0 | 0 | 30 | 100 | 45 | 30 | 10 | –
CCc1cc(C(=O)NC(CO)c2ccc(C(C)(C)C)cc2)n(C)n1 (centres undefined) | 50 | – | 60 | 0 | 60 | 50 | 70 | 10 | 0 | 100 | 70 | 10 | – | 40 | 0 | 100 | 0 | – | – | –
CCc1cc(C(=O)NC(CCl)c2ccc(C(C)(C)C)cc2)n(C)n1 (centres undefined) | 80 | – | 100 | 0 | 15 | 65 | 80 | 60 | 60 | 100 | 30 | 90 | – | 40 | 30 | 100 | 20 | 0 | 0 | LC50 [19]: 3.33 mg/kg
CCc1cc(C2=NC(c3ccc(C(C)(C)C)cc3)CO2)n(C)n1 (centres undefined) | 100 | 0 | 40 | 60 | 45 | 90 | 98 | 100 | – | 100 | 60 | 0 | – | 95 | 100 | 100 | 90 | 80 | 95 | Activity [20]: Active
CCc1nn(C)c(C2=NC(c3ccc(Cl)cc3)CO2)c1Cl (centres undefined) | 40 | 0 | 100 | 50 | – | 35 | 60 | 100 | 60 | 100 | 0 | 90 | – | 0 | 10 | 100 | 20 | 0 | 0 | –
CCCCCOc1ccc(C(CCl)NC(=O)c2c(Cl)c(CC)nn2C)cc1 (centres undefined) | 40 | 0 | 100 | 70 | 45 | 45 | 100 | 100 | 10 | 100 | 90 | 60 | – | 0 | 0 | 100 | 30 | 0 | – | –
